Hits are enriched below; roughly 2.9% of the tested compounds scored in any of these assays.
TRPC4 PAM: allosterically enhances the mouse TRPC4 cation channel | HEK293 TRPC4beta/mu-opioid, DAMGO EC20, Fluo-4 Ca2+ flux; stronger effect = higher value | actives 0.42% (n = 310,000) | Q9QUQ5 | B-score at 10 µM | AID 2227;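 active = B-score of calcium response area above 5 SD of library B-scores, with initial fluorescence ratio within 5 SD of library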
Target sequence (Q9QUQ5 whole entry, looked up): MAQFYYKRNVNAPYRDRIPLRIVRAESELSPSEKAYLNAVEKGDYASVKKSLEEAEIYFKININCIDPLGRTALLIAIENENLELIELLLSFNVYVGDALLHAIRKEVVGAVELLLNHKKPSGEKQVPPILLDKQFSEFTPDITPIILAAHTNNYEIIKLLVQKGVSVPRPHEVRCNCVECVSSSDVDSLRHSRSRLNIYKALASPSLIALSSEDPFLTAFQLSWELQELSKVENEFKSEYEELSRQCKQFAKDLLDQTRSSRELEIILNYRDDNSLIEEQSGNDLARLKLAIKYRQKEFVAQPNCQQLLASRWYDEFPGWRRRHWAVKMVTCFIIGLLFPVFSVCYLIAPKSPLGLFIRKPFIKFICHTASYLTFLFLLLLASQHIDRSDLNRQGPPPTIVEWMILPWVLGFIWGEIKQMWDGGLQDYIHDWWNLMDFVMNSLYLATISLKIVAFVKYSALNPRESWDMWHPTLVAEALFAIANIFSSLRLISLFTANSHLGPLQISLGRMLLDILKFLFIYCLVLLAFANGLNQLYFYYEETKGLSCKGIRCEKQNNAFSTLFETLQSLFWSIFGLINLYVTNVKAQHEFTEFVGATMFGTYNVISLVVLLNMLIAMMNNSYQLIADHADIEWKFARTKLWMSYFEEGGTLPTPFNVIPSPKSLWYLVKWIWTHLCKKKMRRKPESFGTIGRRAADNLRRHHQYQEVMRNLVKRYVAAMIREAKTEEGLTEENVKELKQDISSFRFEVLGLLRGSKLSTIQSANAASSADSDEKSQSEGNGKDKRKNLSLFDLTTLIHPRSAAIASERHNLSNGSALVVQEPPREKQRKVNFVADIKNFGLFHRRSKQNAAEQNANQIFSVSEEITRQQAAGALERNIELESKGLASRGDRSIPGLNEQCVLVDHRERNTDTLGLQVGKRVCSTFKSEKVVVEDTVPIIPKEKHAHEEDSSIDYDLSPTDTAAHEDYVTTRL
TRPC6 act: activators of mouse TRPC6 channel; Q61143; HEK293-TRPC6 membrane potential dye fluorescence; stronger effect = higher value; B-score at 10 µM; actives 0.13% (n = 310,000); AID 2550;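 active = B-score of the integrated fluorescence ratio above library mean plus 3 SD, and starting fluorescence ratio within library mean plus 5 SD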;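 also: higher score means more depolarization so channel activation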
TRPC4 inh: inhibitors of mouse TRPC4 channel; Q9QUQ5; HEK293 TRPC4beta/mu-opioid, DAMGO-evoked Fluo4 calcium flux; stronger effect = lower value; actives 0.39% (n = 300,000); B-score at 10 µM; AID 2247;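 active = B-score over 3 SD under the library average, no early fluorescence shift, positive overall ratio signal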
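Assay system – HEK293 line stably carrying TRPC4beta and mu-opioid receptor · Doses – single dose · Detection – Fluo4 calcium-dye fluorescence, kinetic read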
Kir21 inh: blocks the mouse Kir2.1 inward-rectifier potassium channel | actives 0.85% (n = 310,000) | HEK293-Kir2.1, FluxOR thallium flux fluorescence; stronger effect = lower value | B-score at 10 µM;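 active = fluorescence ratio B-score at or below minus 3 SD of library scores, with starting-brightness B-score within 2 SD, cut at about -4.2 in these data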;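 also: channel flux triggered by added potassium and thallium sulfate stimulus; B-score of peak minus minimum fluorescence over baseline after thallium stimulus; more negative B-score means stronger Kir2.1 block with less thallium influx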
TRPC6 inh: mouse TRPC6 channel inhibition | actives 1.1% (n = 310,000) | B-score at 10 µM | Q61143 | HEK293-TRPC6, membrane potential dye, ACh-evoked depolarization; stronger effect = lower value;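 active = B-score under library mean minus 3 SD, initial fluorescence not abnormally high, positive integrated signal ratio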;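 also: B-score derived from integrated fluorescence ratio over the kinetic read; more negative B-score means stronger inhibition of depolarization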
TRPC4 act: activators of mouse TRPC4 channel. Q9QUQ5. HEK293 TRPC4beta/mu-opioid, Fluo4 calcium fluorescence; stronger effect = higher value. B-score at 10 µM. actives 0.49% (n = 310,000). AID 2237;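 active = B-score above 5 SD of library B-scores, and initial fluorescence ratio not above library mean plus 5 SD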;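 also: positive B-score marks a calcium rise read as TRPC4 activation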
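System – HEK293 cells stably co-expressing mouse TRPC4beta and mu-opioid receptor · Signal – Fluo4 calcium-sensitive dye fluorescence, kinetic, 1 Hz baseline · Benchmarks – buffer (low) and maximal DAMGO (high) · Read-out – B score of integrated fluorescence ratio per well · Incubation – dye loading 45 min room temperature, 110 s kinetic read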
TRPC4 sel inh 2: second selectivity test of TRPC6 inhibitors: effect on mouse TRPC4. shares compounds with TRPC6 inh. HEK293 TRPC4/MOR, membrane potential dye fluorescence; channel activated by saturating DAMGO dose. inhibition, % at 10 µM. actives 42% (n = 920). AID 2776;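 active = compounds whose fluorescence signal differed from control wells by over 3 SD, either direction, in both duplicate plates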
TRPC4 spec: tests whether TRPC6 inhibitors also affect mouse TRPC4. shares compounds with TRPC6 inh. HEK293 TRPC4/mu-opioid, membrane potential fluorescence. activity change, negative = inhibition, % at 10 µM. actives 61% (n = 920). AID 2777;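 active = rise or fall in signal beyond 3 SD of buffer-only wells in both replicate plates, either sign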;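 also: integrated kinetic ratio of fluorescence range over baseline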
HEK293 MPD ctr 2-1: second counter-screen for TRPC6 inhibitors: parental HEK293 cells | AID 2779 | signal change vs control, % at 10 µM | actives 31% (n = 920) | shares compounds with TRPC6 inh | parental HEK293 membrane potential dye fluorescence; maximal acetylcholine challenge after compound addition;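 active = membrane potential signal moving either way by over 3 SD of the maximum-effect control, in both duplicate plates, meaning non-specific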
HEK293 MPD ctr-1: parental HEK293 nonspecific activity of TRPC6 inhibitors. membrane potential signal change, % at 10 µM. parental HEK293 membrane potential dye fluorescence. actives 60% (n = 920). AID 2780. shares compounds with TRPC6 inh;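 active = membrane potential signal shifting up or down by more than 3 SD of buffer-only wells, on both duplicate plates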
HEK293 MPD ctr-2: counter-screen for TRPC6 modulators: effect in parental HEK293 cells | membrane potential dye fluorescence | actives 51% (n = 2,400) | shares compounds with TRPC6 inh | AID 488924 | membrane potential signal change, % at 10 µM;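 active = membrane potential signal moves up or down beyond 5 SD from buffer-only wells, on both duplicate plates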
HEK293 MPD ctr 2-2: second check of TRPC6 modulator effects in parental HEK293 cells. shares compounds with TRPC6 inh. membrane potential dye fluorescence; after compound, maximal acetylcholine stimulation. inhibition, % at 10 µM. actives 14% (n = 2,400). AID 488926;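 active = membrane potential signal drops by more than 5 SD from the mean control signal, in both duplicate plates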
TRPC4/MOR mod: mouse TRPC4 off-target activity of TRPC6 modulators; shares compounds with TRPC6 inh; HEK293 TRPC4/mu-opioid, membrane potential fluorescence; percent change from control (negative = decrease, positive = increase), % at 10 µM; actives 69% (n = 2,400); AID 488927;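 active = membrane potential signal moved up or down beyond 5 SD of buffer control wells, in both duplicate plates, actives on both sides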
TRPC4 ctr inh 2: second check of whether TRPC6 modulators also affect mouse TRPC4. inhibition, % at 10 µM. HEK293 TRPC4/mu-opioid, membrane potential dye fluorescence; stimulated with maximal-effect DAMGO. shares compounds with TRPC6 inh. actives 55% (n = 2,400);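 active = drop in membrane potential signal beyond 5 SD of the control wells in both duplicate plates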;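 also: TRPC4 counter screen for TRPC6 hits run under conditions tuned for TRPC6 not TRPC4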
TRPC6 block conf: mouse TRPC6 inhibitor confirmation; shares compounds with TRPC6 inh; HEK293-TRPC6, membrane potential dye, ACh-evoked depolarization; inhibition, % at 10 µM; actives 43% (n = 3,300); AID 488960;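 active = fluorescence ratio falls more than 5 SD below the full-stimulation control mean, in both duplicate runs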;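 also: integrated fluorescence ratio of peak minus minimum over baseline after agonist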
TRPC6 act confirm: confirmation of mouse TRPC6 activators | shares compounds with TRPC6 inh | actives 11% (n = 2,800) | activation, % at 10 µM | HEK293-TRPC6 membrane potential dye fluorescence, FDSS;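 active = ratio signal rise beyond 5 SD above unstimulated control wells' mean, seen in both duplicate runs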
Numbers stand for hits; 0 = inactive; - = no result given.

SMILES	TRPC4 PAM	TRPC6 act	TRPC4 inh	Kir21 inh	TRPC6 inh	TRPC4 act	HEK293 MPD ctr-2	HEK293 MPD ctr 2-2	TRPC4/MOR mod	TRPC4 ctr inh 2	TRPC6 block conf	TRPC6 act confirm	others
COCCCNC(=S)NNC(=O)c1cc(C2CC2)nc2ccccc12	0	0	0	0	0	0	-	-	-	-	-	-
CC(C)(C)c1ccc(CN2C3=NCCCN3c3ccccc32)cc1	0	0	0	0	0	0	-	-	-	-	-	-
CCc1nn2c(=O)cc(COc3ccc(/C=C4\C(=N)N5N=C(C)SC5=NC4=O)cc3)nc2s1	0	13.2	0	0	0	0	228.0%	0	40.5%	0	0	88.0%
O=C(NCCN1CCOCC1)c1cc2sccc2n1Cc1ccc(Cl)cc1	0	0	0	0	0	0	-	-	-	-	-	-
O=C(Nc1ccc(C2=NCCN2)cc1)c1ccc(C(=O)Nc2ccc(C3=NCCN3)cc2)c([N+](=O)[O-])c1	0	15	0	0	0	0	440%	0	70%	0	0	193%
c1ccc(-c2nc(-c3ccccn3)nc(-c3ccccn3)n2)nc1	0	0	0	0	-6.74	0	-	-	-	-	0	0	TRPC4 sel inh 2=0;TRPC4 spec=-18.9%;HEK293 MPD ctr 2-1=4.0%;HEK293 MPD ctr-1=-266.0%
COc1ccccc1-c1nc(SCC(=O)NCC2CCCO2)c2c(=O)n(C)c(=O)n(C)c2n1 (stereo unspecified)	0	0	0	0	0	0	-	-	-	-	-	-
Cc1cc(NC(=O)CNCC(c2ccccc2)N(C)C)c([N+](=O)[O-])cc1C (stereo unspecified)	0	0	0	0	-9.4	0	-	-	-	-	0	0	TRPC4 sel inh 2=64%;TRPC4 spec=-12%;HEK293 MPD ctr 2-1=0;HEK293 MPD ctr-1=-151%
COc1ccc(/C=N/n2c(-c3n[nH]c4c3CCC4)n[nH]c2=S)cc1	0	0	0	0	-5	0	0	0	0	0	0	-
CN(Cc1ccccc1)S(=O)(=O)c1cccc(C(=O)O)c1	0	0	0	0	0	0	-	-	-	-	-	-
COc1cc(NC(=O)C2=C(N3CCOCC3)/C(=C\c3ccc(Cl)cc3Cl)CC2)cc(OC)c1OC	0	0	0	0	0	0	-	-	-	-	-	-
Cc1cc(Cl)c(OCCCNCc2ccccc2)c(Br)c1	0	12	0	0	0	0	302%	0	68%	0	0	139%
CCOC(=O)c1c(C)n(-c2ccc(OC)cc2)c2ccc(O)c(CN(C)C)c12	0	0	0	0	-8.84	0	-	-	-	-	60.3%	0	TRPC4 sel inh 2=46.0%;TRPC4 spec=-17.5%;HEK293 MPD ctr 2-1=0;HEK293 MPD ctr-1=-286.0%
Cc1sc2c3ccsc3ccc2[n+]1C	0	0	0	0	-8.59	0	-292.0%	71.0%	-50.0%	58.0%	67.5%	0
Cc1ccn2c(=O)c(C(=O)NC3CCCCC3C)c(O)nc2c1 (stereo unspecified)	0	0	0	0	0	0	-	-	-	-	-	-
COc1cc(/C=C/C(=O)O)cc(S(=O)(=O)Nc2ccccc2Oc2ccccc2)c1OC	0	0	0	0	0	0	-	-	-	-	-	-
Cc1cccc(CC(=O)NCCN2CCCCC2)c1	0	0	0	0	0	0	-	-	-	-	-	-
Cc1ccc(CC(=O)NC2CCCc3ccccc32)cc1C (stereo unspecified)	0	0	0	0	0	0	-	-	-	-	-	-
CCCn1nc([N+](=O)[O-])c(C(C#N)c2nc3ccccc3o2)c(Cl)c1=O (stereo unspecified)	0	0	-5	0	-7.9	0	-217%	0	-46%	81%	68%	0
Cc1cc(C)c(NC(=O)CN2C(=O)NC3(CCCc4ccccc43)C2=O)c(Cl)c1 (stereo unspecified)	0	0	0	0	0	0	-	-	-	-	-	-
CCc1cc2c(-c3ccccc3)cc(=O)oc2c(CN2CCOCC2)c1O	0	0	0	0	-5.1	0	0	0	14%	0	50%	-
COc1cc(C(=O)OCC(=O)Nc2c(F)c(F)c(F)c(F)c2F)cc(OC)c1OC	0	0	0	0	-5.4	0	0	0	0	0	0	0
O=S(=O)(c1cc(Cl)cc(Cl)c1)N1CCCC1c1nc2ccccc2s1 (stereo unspecified)	0	0	0	0	0	0	-	-	-	-	-	-
Cc1cc(C)n2[nH]c(=O)c(N=Nc3cccc(Cl)c3)c2n1	0	0	0	0	-7.5	0	-198%	65%	-28%	37%	46%	0
CC#CC(=O)N1CCC(Oc2cccc(C(=O)NCc3ccccn3)c2)CC1	0	0	0	0	0	0	-	-	-	-	-	-
SMILES	TRPC4 PAM	TRPC6 act	TRPC4 inh	Kir21 inh	TRPC6 inh	TRPC4 act	HEK293 MPD ctr-2	HEK293 MPD ctr 2-2	TRPC4/MOR mod	TRPC4 ctr inh 2	TRPC6 block conf	TRPC6 act confirm	others
CC(=O)Nc1ccc(OCc2nnc(-c3ccc(Cl)cc3)o2)cc1	0	0	0	0	-6.3	0	0	0	0	0	0	0
Cc1nccn1CCc1n[nH]c(=S)n1Cc1ccccc1	0	0	0	0	-6.5	0	0	0	0	0	69%	0
Cc1cccc(NS(=O)(=O)c2cccc(C(=O)NCC3(N4CCCCC4)CCCCC3)c2)c1	0	0	0	0	-5	0	0	0	0	72%	52%	-
CC(C)(C)c1ccc(OCC(=O)NNC(=O)CCc2ccccc2)cc1	0	0	0	0	0	0	-	-	-	-	-	-
Cn1c(=NC(=O)COc2ccccc2)sc2cccc(F)c21	0	0	0	0	0	0	-	-	-	-	-	-
CCN(CC)CC(=O)Nc1ccc(/C(C)=N/NC2=NCCN2)cc1	0	0	0	0	-8	0	-	-	-	-	0	0	TRPC4 sel inh 2=0;TRPC4 spec=-12%;HEK293 MPD ctr 2-1=0;HEK293 MPD ctr-1=0
C=CCn1c(SCCCc2ccccc2)nc2c1c(=O)[nH]c(=O)n2C	0	0	0	0	0	0	-	-	-	-	-	-
S=C(NCCN(C1CCCCC1)C1CCCC1)Nc1cccc(Cl)c1	0	0	0	-4.5	-6.1	0	95%	0	18%	70%	56%	-
